Screening results: PubChem BioAssay, Broad Institute
A selection: hits, their analogues and other compounds. The true share with any hit is near 2.3%.
ERp5 block: ERp5 (human) disulfide isomerase inhibition; Q15084; ERp5 insulin aggregation, absorbance 650 nm, 90 min; inhibition, % at 9.99 µM; 0.05% of 350,000 active;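 active = mean replicate inhibition above about 25%, with every replicate also reaching it, limit read from the data, passing the limit was not always enough; inconclusive = only one of those two criteria met; inactive = neither criterion met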
F508del corr: CFTR F508del correction in bronchial cells | CFBE cells, YFP halide quenching; stimulated with forskolin plus potentiator P3; % fluorescence drop versus neutral controls | activity (quench increase), % at 7.58 µM | 0.36% of 350,000 active | AID 720511;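 active = mean added fluorescence quench of at least 8% versus neutral control, with both replicates also reaching 8%; inconclusive = only one of the mean or replicate conditions met; inactive = mean below 8% and not both replicates reaching 8%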;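 note: cells transiently co-express mutant CFTR-F508del with the halide-sensitive YFP; corrector assay measuring rescue of mutant channel to the surface after 24 h compound exposure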
Cneo AK release: Cryptococcus neoformans lysis via adenylate kinase release | C. neoformans lysis, adenylate kinase release luminescence, 4 h; normalised: neutral wells 0, clomiphene wells 100 | lysis activity, % at 15 µM | 0.2% of 360,000 active;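 active = mean lysis activity across replicates of at least 80%, whatever share of replicates individually reach that level; inactive = mean lysis activity below 80%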
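Test system: log-phase Cryptococcus neoformans yeast cells. Input: 5 × 10^6 yeast cells/mL. Medium: fresh YPD growth medium. Doses: single dose. Incubation: static 4 h at 37 °C with compound, 1 h detection. Measured by: luminescent adenylate kinase detection reagent. Read-out: signal increase indicating cell lysis. Benchmarks: Clomiphene.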
DENV2 CPE: DENV2-induced cell death inhibition; DENV2-infected cells, cytopathic effect rescue, plate reader; CPE inhibition, % at 9.99 µM; 1.7% of 350,000 active; in the data active = CPE inhibition above about 20%, passing the limit was not always enough; inconclusive = no clear call, values can overlap the other calls; tested in BHK-21 cells
Statin myotox sup: suppression of simvastatin myotoxicity | C2C12 myotubes + simvastatin, ATP luminescence, 48 h; scaled: DMSO 0, geranylgeraniol control 100 | rescue of ATP level, % at 7.49 µM | 0.78% of 330,000 active | AID 602340;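 active = mean ATP rescue above about 67%, or every replicate alone reaching that limit, limit read from the data, passing the limit was not always enough; inconclusive = no clear call, values can overlap the other calls; inactive = mean under the limit and some replicate under it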;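 note: myotubes were challenged with 10 µM simvastatin during compound exposure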
PDI inh: blocks human protein disulfide isomerase activity; P07237; PDI insulin aggregation turbidity, A650, 90 min; inhibition, % at 10 µM; 0.052% of 350,000 active;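 active = mean inhibition across replicates of 30% or more, whatever share of single replicates reach that level; inconclusive = mean inhibition below 30% while every single replicate reaches 30%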
Target sequence (P07237 whole entry, looked up): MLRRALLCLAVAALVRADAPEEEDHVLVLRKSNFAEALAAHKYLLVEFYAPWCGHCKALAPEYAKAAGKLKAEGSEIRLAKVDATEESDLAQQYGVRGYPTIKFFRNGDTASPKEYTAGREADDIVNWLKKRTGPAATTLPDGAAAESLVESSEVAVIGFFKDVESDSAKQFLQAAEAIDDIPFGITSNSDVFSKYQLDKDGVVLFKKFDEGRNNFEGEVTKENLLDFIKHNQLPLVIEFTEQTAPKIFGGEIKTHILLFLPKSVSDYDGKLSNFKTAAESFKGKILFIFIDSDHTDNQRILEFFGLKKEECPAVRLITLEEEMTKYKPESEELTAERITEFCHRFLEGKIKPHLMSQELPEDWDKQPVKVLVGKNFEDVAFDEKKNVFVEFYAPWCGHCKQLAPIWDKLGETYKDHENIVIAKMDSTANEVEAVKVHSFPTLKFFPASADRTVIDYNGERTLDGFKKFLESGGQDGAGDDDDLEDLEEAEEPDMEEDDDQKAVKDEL
Each line names hits and unclear results; the compound was inactive in the other large screens; ! = not active in a repeat.

COc1ccc(COCC23N=C4SCc5ccccc5C(=O)N4[C@H](c4ccccc4O2)[C@H]3COC(=O)c2ccccc2)cc1	none (no result: Statin myotox sup, PDI inh)
CCNC(=O)Nc1ccc2c(c1)C(=O)N(C)[C@H]1CC[C@@H](CC(=O)NC3CCCCC3)O[C@@H]1CO2	DENV2 CPE 27 (no result: PDI inh)
COc1ccc(C2=Nn3c(nnc3-c3ccccc3)SC2)cc1OC	none (no result: F508del corr, Cneo AK release, DENV2 CPE)
COc1ccc2c3c([nH]c2c1)[C@H](CO)N(C(=O)c1ccccc1)CC31CCN(C(=O)CC2CC2)CC1	none (no result: Cneo AK release, Statin myotox sup, PDI inh)
O=C(C[C@@H]1CC[C@@H]2[C@H](COC[C@@H](O)CN2C(=O)Nc2cc(Cl)cc(Cl)c2)O1)NCC1CCCCC1	none (no result: PDI inh)
CN1c2ccc(Br)cc2[C@@H]2[C@@H](CCN2C(=O)Cc2ccccc2)[C@H]1CO	none (no result: ERp5 block, DENV2 CPE, PDI inh)
COc1ccc2c3c(n(C)c2c1)[C@@H](CO)N(Cc1ccc(F)cc1)CC31CN(CC2CCOCC2)C1	DENV2 CPE 99 (no result: ERp5 block, Cneo AK release, Statin myotox sup, PDI inh)
C[C@@H]1CN([C@H](C)CO)C(=O)CCCn2cc(nn2)CO[C@@H]1CN(C)S(=O)(=O)c1ccc(Oc2ccccc2)cc1	none (no result: PDI inh)
Cc1ccc(S(=O)(=O)Nc2ccc3c(c2)C(=O)N([C@@H](C)CO)C[C@@H](C)[C@H](CN(C)S(=O)(=O)c2cn(C)cn2)OCCCC[C@@H](C)O3)cc1	DENV2 CPE 20.5 (no result: Statin myotox sup, PDI inh)
CCCNC(=O)N1CCC2(CC1)CN(Cc1ccccn1)[C@@H](CO)c1c2c2ccc(OC)cc2n1C	DENV2 CPE 71 (no result: Cneo AK release, Statin myotox sup, PDI inh)
COc1ccc2c3c(n(C)c2c1)[C@@H](CO)NCC31CN(C(=O)c2ccccc2)C1	none (no result: ERp5 block, Cneo AK release, Statin myotox sup, PDI inh)
O=C(Nc1ccccc1)N1CCCCN2[C@H](CO)[C@H](c3ccc(Br)cc3)[C@@H]2C1	DENV2 CPE 28 (no result: PDI inh)
O=S(=O)(NCc1ccc(F)cc1)c1ccccc1Br	DENV2 CPE 30.7
Cc1cc(NN=Cc2ccccn2)nc2ccccc12	none (no result: Cneo AK release, Statin myotox sup, PDI inh)
Cc1ccc2nc(-c3ccc4c(c3)OCCO4)cn2c1	F508del corr 12.1 (no result: Statin myotox sup)
COc1ccc(NC(=O)CSc2nnc(-c3ccccc3)n2Cc2ccco2)c(OC)c1	none (no result: ERp5 block, F508del corr, DENV2 CPE)
COc1ccc(CCN(C)C(=O)c2c(C)nn(CC(C)C)c2Cl)cc1OC	none
Cc1cccc2c(N=Nc3ccc(S(=O)(=O)Nc4ccc(Cl)cc4)cc3[N+](=O)[O-])c(O)[nH]c12	F508del corr 9.7
Cc1ccc(N(C)S(=O)(=O)c2ccc(-c3cnc(C4CC4)o3)cc2)cc1	F508del corr 8.3
CC(C)NC(=O)N(C)C[C@@H]1Oc2cc(C3=CCCC3)ccc2S(=O)(=O)N([C@H](C)CO)C[C@@H]1C	DENV2 CPE 47 (no result: PDI inh)
O=C(CCCc1nc(-c2ccccc2)no1)Nc1cccnc1	Statin myotox sup 86 (no result: ERp5 block, F508del corr, DENV2 CPE)
C[C@H]1CN([C@@H](C)CO)C(=O)c2cccc(NC(=O)Nc3cccc4ccccc34)c2O[C@H]1CN(C)C(=O)Nc1cccc2ccccc12	none (no result: Statin myotox sup, PDI inh)
O=C(O)[C@H]1[C@H](CO)[C@H]2Cn3c(ccc(/C=C/c4ccccc4)c3=O)[C@H]2N1C(=O)c1cnccn1	DENV2 CPE 103 (no result: F508del corr, PDI inh)
C[C@H]1CN([C@@H](C)CO)S(=O)(=O)c2ccc(C#Cc3ccc(F)cc3)cc2O[C@@H]1CN(C)S(=O)(=O)c1cn(C)cn1	Statin myotox sup 74 (no result: PDI inh)
F[B-](F)(F)COc1ccccc1	DENV2 CPE 36
COc1ccc(-c2ccc3c(c2)[C@@H]2[C@@H](CCN2C(=O)C2CCOCC2)[C@@H](CO)N3C)cc1	DENV2 CPE 115 (no result: ERp5 block, PDI inh)
O=C(CCS(=O)(=O)c1ccccc1)NC1CCCCC1	none (no result: Statin myotox sup)
C[C@H](CO)N1C[C@H](C)[C@H](CN(C)C(=O)C2CCC2)Oc2cc(C#Cc3ccncc3)ccc2S1(=O)=O	none (no result: PDI inh)
C=C1C(=O)[C@]23C[C@H]1CC[C@H]2[C@]1(C)[C@@H](OC(C)=O)CC[C@@](C)(C(=O)O)[C@H]1C[C@@H]3O	F508del corr 8.6, DENV2 CPE inconclusive (no result: PDI inh)
CO/N=C\CC(=O)Nc1ccc(Cl)cc1Cl	F508del corr 10.7 (no result: Cneo AK release, Statin myotox sup)
C[C@@H]1CCCCO[C@@H](CN(C)C(=O)Nc2cccc3ccccc23)[C@H](C)CN([C@H](C)CO)C(=O)c2cc(NS(=O)(=O)c3ccccc3)ccc2O1	none (no result: Statin myotox sup, PDI inh)
O=C([C@@H]1[C@@H](CO)[C@@H]2Cn3c(cccc3=O)[C@H]1N2Cc1cccc(Cl)c1)N1CCOCC1	Cneo AK release 98 (no result: F508del corr, PDI inh)
C[C@H](CO)N1C[C@H](C)[C@@H](CN(C)S(=O)(=O)c2ccc(F)cc2)Oc2c(NC(=O)CCCCCC(=O)Nc3ccccc3N)cccc2C1=O	none (no result: Cneo AK release, Statin myotox sup, PDI inh)
O[C@H]1CN(CC2CCCCC2)[C@@H](c2ccc(Cl)cc2)C[C@@H]1n1cc(C2CC2)nn1	DENV2 CPE 45
NC(c1csc(Nc2ccc(C(=O)NCCCO)cn2)n1)C1CCCCC1 (stereo not given)	none
Cc1ccc(S(=O)(=O)N2CCN(C(=O)COC(=O)/C=C/c3ccc(F)cc3)CC2)c(C)c1	none
CCc1n[nH]c2c1/C(=N/O)CCC2	Statin myotox sup 87 (no result: ERp5 block, F508del corr, DENV2 CPE)
C[C@H]1CN([C@@H](C)CO)C(=O)c2cccc(NS(C)(=O)=O)c2O[C@H]1CN(C)C	none (no result: PDI inh)
C[C@@H]1CN([C@@H](C)CO)C(=O)c2cccc(NS(C)(=O)=O)c2O[C@H]1CN(C)CC1CCCCC1	Statin myotox sup 103!
O=C(CCc1nnc(Cc2c[nH]c3ccccc23)o1)NC1CCCC1	none
Cn1c(=O)n(Cc2ccccc2)c(=O)c2c1nc1n2CCCN1Cc1ccccc1	Statin myotox sup 116 (no result: ERp5 block, F508del corr, DENV2 CPE)
C[C@@H]1CCCCO[C@@H](CN(C)S(=O)(=O)c2ccc(Cl)cc2)[C@@H](C)CN([C@H](C)CO)C(=O)c2cc(NS(C)(=O)=O)ccc2O1	DENV2 CPE 21.6 (no result: PDI inh)
O=C1NN(c2cccc(Br)c2)C(=O)/C1=C\c1ccc(O)cc1	F508del corr 8.6
CCOC(=O)Cc1nnc(NC(=O)COc2ccc(C)cc2)s1	none (no result: ERp5 block, F508del corr, DENV2 CPE)
COc1ccc(C)cc1Nc1n[n+](-c2ccccc2)c(-c2ccc(OC)c(OC)c2OC)s1	DENV2 CPE 92
COc1ccc(COCC23N=C4SCc5ccccc5CN4[C@H](c4ccccc4O2)[C@H]3COC(=O)c2ccccc2)cc1	DENV2 CPE 32 (no result: Statin myotox sup, PDI inh)
C[C@@H]1CN([C@@H](C)CO)S(=O)(=O)c2ccc(C3=CCCC3)cc2O[C@@H]1CN(C)C(=O)C1CCC1	none (no result: PDI inh)
COCCNC(=O)C[C@@H]1C[C@H]2c3cc(NC(=O)C4CCOCC4)ccc3O[C@H]2[C@H](CO)O1	Cneo AK release 109.1, DENV2 CPE 24.2 (no result: PDI inh)
C[C@@H]1CCCCO[C@H](CN(C)C(=O)C2CCCCC2)[C@H](C)CN([C@H](C)CO)C(=O)c2cc(NS(=O)(=O)c3ccccc3)ccc2O1	Statin myotox sup 89 (no result: PDI inh)
COc1ccc(C2=Nn3c(nnc3-c3ccccc3OC)SC2)cc1OCC1CC1	DENV2 CPE 25.1
